Several values for one entry are separate records, joined by “and”; a condition that tells them apart may be missing. Identical values can stand only once.
Assays:
macrophages = details: including chemokines and their receptors; ref [6]; cited from earlier work
neutrophils [1] = experiment: Cross-desensitization of calcium mobilization of neutrophils; type: cell-based, human
THP-1 cells = experiment: Calcium mobilization in THP-1 cells; type: cell-based; details: Fig. 7C
Procedure, shortened: (§1)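 Peripheral blood monocytes (kit-isolated from PBMC, CD14-checked) or THP-1 cells at 10^7/mL were loaded with 5 µM Indo-1-AM for 7 min at 37 °C, then held 10 min at RT and washed in cold PBS. Cells were run at 2×10^6/mL in KRP (PBS, 1.5 mM CaCl2, 1.5 mM MgSO4). After baseline they got a first stimulus, then a second. Flow cytometry used 351 nm excitation and the 405:485 nm ratio, gating live cells. Three independent experiments.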

CXCR2 [2] = experiment: Confocal analysis of CXCR2 internalization in neutrophils; type: cell-based, human; details: LL-37 5 µM or CXCL8 50 nM, 1 h, 37°C; Fig. 8
Procedure, shortened: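 Neutrophils came from citrated donor blood by dextran sedimentation and Ficoll gradient. […] Cells were fixed in 2% paraformaldehyde, permeabilised with saponin and blocked with human serum. Anti-CXCR1 or anti-CXCR2 mAb (4°C), then Alexa 488 anti-mouse IgG, DAPI mount, confocal imaging; three independent experiments.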

CXCR2 [3] = experiment: Calcium mobilization in HEK293/CXCR2 cells; type: cell-based, human; details: Indo-1; Fig. 7A-B
Procedure, shortened: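 They were washed in cold PBS, pelleted at 200 × g for 10 min at 4 °C, and resuspended in PBS with Ca/Mg. […] [Ca2+]i was read as the 405:485 nm ratio by flow cytometry, gating on living cells.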

neutrophils [4] = details: ref [13]; cited from earlier work
CXCR2 [5] = experiment: Total CXCR2 protein in neutrophils, western blot; type: cell-based, human; details: LL-37 treated neutrophils, Supporting Information Fig. 6B
[6] = system: CXCR1 transfected HEK293 cells; experiment: Secondary necrosis of CXCR1 transfected HEK293 cells; type: cell-based; details: Supporting information Fig. 4
[7] = cited from earlier work
P2X7 [8] = details: LL-37; ref [14]; cited from earlier work
neutrophils [9] = experiment: Toxicity to neutrophils; type: cell-based, human
FPR2 = FPR2 surface expression on neutrophils; type: cell-based, human; details: LL-37; data not shown
CXCR2 [10] = experiment: CXCR2 surface expression on neutrophils, flow cytometry; type: cell-based, human
monocytes [11] = experiment: Migration of monocytes, 24-well Transwell; type: cell-based, human; details: LL-37 5 µM, CXCL1 50 nM, WKYMVm 5 µM, ATP 50 µM, BzATP 50 µM; 90 min, 37°C; Fig. 7F
Procedure, shortened: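 CFSE-labelled monocytes or THP-1 cells (5 µM, 5 min RT) at 2×10^6/mL in phenol-red-free RPMI 1640 with 1% FBS went in the Transwell upper chamber (3-µm pores). Stimuli in the lower chamber included CXCL1 50 nM, WKYMVm 5 µM and ATP/BzATP 50 µM. Cells were used with or without 20 min preincubation with 10 µM CXCR2 antagonist. Incubation at 37 °C lasted 90 min for monocytes and 2 h for THP-1. Lower-well cells were read at 495 nm against a standard curve, in quadruplicate.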

neutrophils [12] = experiment: Neutrophil migration, 24-well Transwell; type: cell-based, human; details: 1 h, 37°C, Fig. 6H
Procedure, shortened: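 CFSE-labelled human neutrophils (5 µM, 5 min RT) at 5×10^6/mL in phenol-red-free RPMI 1640 with 1% FBS went in the Transwell upper chamber (3-µm pores). The lower chamber held test peptide (1 or 5 µM) or medium. Some cells were first preincubated 20 min with 10 µM CXCR2 antagonist. After 1 h at 37 °C, migrated cells were read at 495 nm against a standard curve. Quadruplicate; unpaired t-test.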

P2X7 [13] = experiment: P2X7 surface expression on neutrophils, flow cytometry; type: cell-based, human; details: LL-37 treated neutrophils, 3h; Fig. 2D
Procedure, shortened: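 Human blood neutrophils were isolated by dextran sedimentation and Ficoll (>95% CD16+) and held at 5×10^6/mL in RPMI 1640 with 1% FBS. They were treated 3h with a dose series (test peptide 1–10 µM; chemokines 1, 5, 10, 50 nM) or with 5 µM for 0.5–3h. Cells were blocked in 10% human serum and stained with anti-CXCR1-APC/anti-CXCR2-FITC or anti-P2X7-FITC, plus anti-CD16. Read-out was flow cytometry GMFI.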

neutrophils [14] = experiment: Calcium mobilization of neutrophils; type: cell-based, human
monocytes [15] = experiment: Calcium mobilization in monocytes; type: cell-based, human
Procedure, shortened: as §1

CD4+ T cells = details: ref [3], [9], [10]; cited from earlier work
CXCR2 [16] = experiment: CXCR2 surface expression on monocytes; type: cell-based, human; details: Supporting information Fig. 2
mast cells = details: ref [3], [9], [10]; cited from earlier work
monocytes [17] = details: cited from earlier work
immature dendritic cells = details: differentiated from monocytes; ref [9]; cited from earlier work
neutrophils [18] = details: LL-37; ref [15]; cited from earlier work

LL-37: ~4.5 kD active α-helical peptide, C-terminal domain of human cathelicidin hCAP18
number of genes with stimulated expression by macrophages (macrophages): over 40 genes
cross-desensitization of ATP response by LL-37 (neutrophils [1]; LL-37 first, then ATP, Supporting information Fig. 3A-B): unable to block calcium mobilization stimulated by LL-37 in neutrophils, and vice versa
cross-desensitization of response to fMLF by LL-37, CXCL7, CXCL1 (neutrophils [1]; data not shown): do not cross-sensitize fMLF stimulation
calcium signal in THP-1 cells (THP-1 cells): robust calcium signal
return of Ca2+ response to baseline, THP-1 (THP-1 cells; LL-37): returns to baseline for THP-1 cells
block of ATP induced calcium mobilization by LL-37 (THP-1 cells; THP-1): able to partially block
CXCR2 translocation (internalization) (CXCR2 [2]): translocation of CXCR2 but not CXCR1 to the cytoplasmic granules
calcium mobilization in CXCR2 transfected HEK293 cells (CXCR2 [3]): weak but similar patterns of calcium mobilization
inhibition of spontaneous neutrophil apoptosis (neutrophils [4]): potent inhibitor of spontaneous neutrophil apoptosis
total CXCR2 protein level (CXCR2 [5]): no changes in total amounts
generation of secondary necrotic cells, HEK293/CXCR1 [6]: generation of secondary necrotic cells
wound neovascularization ([7]; ref [7]): promotes wound neovascularization
re-epithelialization of healing skin ([7]; ref [8]): re-epithelialization of healing skin
IL-1β processing and release from monocytes (P2X7 [8]): induce IL-1β processing and release from monocytes
cell membrane permeability (neutrophils [9]; > 10 µM LL-37, 125I-CXCL8 enters cells non-specifically): can cause cell membrane permeability
concentration with toxic activity on neutrophils (neutrophils [9]; in 125I-CXCL8 binding study): > 10 µM and 10 µM
FPR2 surface expression, time course (FPR2): remained unchanged
down-regulation of CXCR2 in time course compared to untreated controls (CXCR2 [10]; LL-37 5 µM, at 3h, p<0.001, Fig. 1B, four independent experiments): 50%
CXCR2 surface expression at 10 µM (CXCR2 [10]; LL-37 10 µM, 3h): a further reduction was observed at 10 µM
stimulation of migration of monocytes (monocytes [11]): able to stimulate migration in monocytes
neutrophil migration at 1 µM (neutrophils [12]; LL-37 1 µM): not at 1 µM
neutrophil migration at 5 µM (neutrophils [12]; LL-37 5 µM, over background, p<0.05): induced neutrophil migration (over background)
P2X7 surface expression (P2X7 [13]): up-regulate the expression of P2X7
[Ca2+]i pattern, dose response (neutrophils [14]; LL-37 1 µM, 2.5 µM, 5 µM, 10 µM, Indo-1, Fig. 3A): a rapid rise followed by a slightly declining plateau region
[Ca2+]i duration (neutrophils [14]; LL-37, 600s recording time, Fig. 3A): sustained calcium mobilization over the 600s recording time
return of Ca2+ response to baseline, neutrophils (neutrophils [14]; LL-37, Fig 3A): returns to baseline for THP-1 cells, but not for neutrophils and monocytes
calcium flux response in the absence of extracellular Ca2+ (neutrophils [14]; PBS without calcium and magnesium, LL-37 5 µM, WKYMVm 5 µM, ATP 5 µM, Fig. 3C): only the WKYMVm peptide is capable of generating a calcium flux response
return of Ca2+ response to baseline, monocytes (monocytes [15]; LL-37, Fig. 7D): returns to baseline for THP-1 cells, but not for neutrophils and monocytes
cross-block of ATP stimulated calcium mobilization in monocytes (monocytes [15]; LL-37 first, then ATP, Fig. 7D): neither ATP nor WKYMVm cross-block LL-37 stimulated calcium mobilization and vice versa
cross-block of WKYMVm stimulated calcium mobilization in monocytes (monocytes [15]; LL-37 first, then WKYMVm, Fig. 7D): neither ATP nor WKYMVm cross-block LL-37 stimulated calcium mobilization and vice versa
calcium mobilization in monocytes (monocytes [15]; LL-37 stimulated): stimulates calcium mobilization
migration of CD4+ T cells (CD4+ T cells): migration of human peripheral monocytes, neutrophils, CD4+ T cells
CXCR2 down-regulation on monocytes (CXCR2 [16]): down-regulate CXCR2
migration of mast cells (mast cells): migration of human peripheral monocytes, neutrophils, CD4+ T cells, and mast cells
migration of human peripheral monocytes (monocytes [17]; ref [3], [9], [10]): migration of human peripheral monocytes
in vitro migration of human peripheral blood monocytes (monocytes [17]; ref [9]): induces in vitro migration of human peripheral blood monocytes
migration of immature dendritic cells (immature dendritic cells): but not immature dendritic cells
ATP release (neutrophils [18]): induces ATP release from neutrophils
